Compounds with a hit are over-represented: about 1.9% of the library has one in this group of screens.
HIF act: HIF pathway transcriptional activation. U2OS HRE-luciferase reporter, luminescence; normalized: DMSO 0%, desferrioxamine 100%. 300,000 tested, 0.32% active. activation, % at 7.5 µM (by protocol);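 active means mean activation of at least 10% of the iron chelator positive control signal, with at least half of replicates also reaching 10%; inconclusive means mean and replicate majority disagree about reaching 10%; inactive means mean and most replicates under 10%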
procasp3 activ: procaspase-3 (human) activation. P42574. recombinant procaspase-3 D3A, Ac-DEVD-pNA absorbance 405 nm. activation, % at 8.5 µM. 330,000 tested, 0.11% active. AID 463141;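 active means activation above the mean of all tested compounds plus 3 SD, cut at about 21% in these data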;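 further: 0% = DMSO alone and 100% = DMSO wells spiked with extra 5 µM PC-3 D3A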
Target sequence (P42574 whole entry D9A/D28A/D175A): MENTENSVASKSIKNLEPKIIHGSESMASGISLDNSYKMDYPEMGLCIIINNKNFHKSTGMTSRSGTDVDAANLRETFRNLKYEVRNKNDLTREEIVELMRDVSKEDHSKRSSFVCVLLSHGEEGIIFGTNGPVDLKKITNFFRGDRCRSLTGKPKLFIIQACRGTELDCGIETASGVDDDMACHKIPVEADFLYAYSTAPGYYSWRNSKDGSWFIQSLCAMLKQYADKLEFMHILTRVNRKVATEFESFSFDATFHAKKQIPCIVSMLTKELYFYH
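Test system: Procaspase-3 D3A mutant; medium: Zinc-free HEPES/NaCl buffer with 0.01% Triton X-100 at pH 7.4; reagent: DEVD-pNA substrate; doses: one concentration, 8.5 µM nominal, 0.8% DMSO; times: 1 h preincubation plus 2 h reaction at 25 °C; signal: Epi-absorbance at 405 nm of released p-nitroaniline, 0 and 120 min; replicates: singlicate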
procasp7 counter: counter-screen for procaspase-3 activators: activators of human procaspase-7. activation, % at 8.5 µM. P55210. AID 463210. 330,000 tested, 0.093% active. recombinant procaspase-7, Ac-DEVD-pNA absorbance 405 nm; D23A/D198A/D206A triple mutant, cannot self-cleave; scale: DMSO 0, 5 µM enzyme 100;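 active means percent activation above the screen-wide mean plus 3 SD, cut at about 25% in these data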
Target sequence (P55210 whole entry D23A/D198A/D206A): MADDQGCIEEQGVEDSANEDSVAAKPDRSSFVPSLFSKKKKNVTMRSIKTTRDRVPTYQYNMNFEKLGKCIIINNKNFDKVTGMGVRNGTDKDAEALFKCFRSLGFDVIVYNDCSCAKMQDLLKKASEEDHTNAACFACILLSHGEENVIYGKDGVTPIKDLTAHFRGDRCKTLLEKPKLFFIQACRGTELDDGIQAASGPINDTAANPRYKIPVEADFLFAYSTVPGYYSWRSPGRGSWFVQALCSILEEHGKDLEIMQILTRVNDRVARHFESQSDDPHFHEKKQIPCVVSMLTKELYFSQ
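Assay system: Uncleavable procaspase-7 mutant enzyme | Input: 2 µM procaspase-7 mutant as dispensed | Timing: 1 h compound preincubation, 2 h substrate cleavage, 25 °C | Repeats: One well per compound | Control set: DMSO wells as 0%, DMSO with 5 µM added PC-7 as 100% | Technique: Epi-absorbance of released pNA at 405 nm, two timepoints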
Neddylation inh: inhibitors of human cullin neddylation; inhibition, % at 25 µM; TR-FRET cullin neddylation, biochemical; 360,000 tested, 0.58% active; AID 651699; P61081+Q13564; in the data active means inhibition above about 36%
Calb FLC: affects C. albicans growth with fluconazole. AID 1979. C. albicans CaCi-2 (fluconazole-resistant clinical isolate) + fluconazole, Alamar Blue growth, 48 h. 300,000 tested, 0.57% active. growth inhibition, % (test concentration not listed);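 active means growth inhibition above about 58% in most replicates, limit read from the data, passing the limit was not always enough; inconclusive means exactly half the replicates above a set limit; inactive means most replicates below a set limit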;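 further: all wells also contain fluconazole at 8 µg/ml as a sub-toxic cotreatment; 0% = median of DMSO wells and 100% = median of geldanamycin control wells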
GAA850 FXN act: frataxin GAA850 promoter activation. AID 540364. HEK293 lucGAA850 FXN promoter luciferase reporter, 24 h; percent of 10 µM SAHA response. activation, % at 6 µM. 360,000 tested, 0.56% active;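 active means activation above the average of all compounds screened plus 3 SD, cutoff fixed separately per campaign, cut at about 7.5% in these data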;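 further: 0% = DMSO wells and 100% = 10 µM SAHA wells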
* marks the source's active call; other numbers are inactive results; ? = inconclusive; nt = no result given.

SMILES | HIF act | procasp3 activ | procasp7 counter | Neddylation inh | Calb FLC | GAA850 FXN act
N#CC1=C(N)N(c2ccccc2)C(c2ccco2)C1(C#N)C#N (stereo not drawn) | 0 | -4 | 2 | 39* | 7 | 7
COc1cc(C(=O)NC(=S)N(CCc2ccccc2)CCc2ccccc2)cc(OC)c1OC | -1 | -3 | -3 | -8 | 93* | -3
S=C(Nc1ccccc1)Nc1nc2ccccc2n1CCOc1ccccc1 | 0 | -3 | -13 | -280 | 94* | -1
Cc1ccc(-c2c[n+](CC(=O)N3c4ccccc4Sc4ccccc43)c3n2CCC3)cc1 | 0 | -5 | 5 | 6 | 109* | 0
Oc1ccc(-c2cn3ccccc3n2)cc1 | 2 | -2 | 1 | nt | 8 | 2
COc1ccc(OC)c(/C=C/C(=O)NC2=NCCS2)c1 | 1 | 5 | 3 | 42* | -12 | 3
COc1ccc(/C=N/NC(=O)c2nc(-c3ccccc3)n(-c3ccccc3)n2)cc1 | 1 | 11 | 0 | 3 | 54 | -2
CCCS(=O)(=O)NC(=O)C1(C)CCN(C(=O)c2ccc(F)c(Cl)c2)C1 (stereo not drawn) | nt | nt | nt | -10 | nt | 2
Nc1cccc([N+](=O)[O-])c1 | 0 | -6 | 8 | -16 | -11 | 4
CC(c1ccccc1)N1CC(C(=O)N2CCN(Cc3ccc(C#N)cc3)CC2)CC1=O (stereo not drawn) | nt | nt | nt | 13 | nt | -1
CC1CCCN(C(=O)c2cccc(S(=O)(=O)Nc3cc(C(F)(F)F)ccc3Cl)c2)C1 (stereo not drawn) | 0 | -3 | 0 | 1 | 94* | 0
CCOC(=O)c1sc(NC(=S)NC(=O)C2CC2)cc1C | 72* | -8 | -10 | -168 | 2 | 2
COc1ccc(-c2cc(C(=O)N3CCCC3)c3ccccc3n2)cc1OC | 0 | 5 | 0 | 32 | -7 | -1
CCOC(=O)[C@]12CCC=C1N(Cc1ccc(Cl)cc1Cl)C(=O)[C@H](CC(=O)N1CCN(C(=O)c3ccco3)CC1)C2 | nt | nt | nt | -9 | nt | nt
O=C(c1cnn2c(C(F)(F)F)cc(-c3cccs3)nc12)N1CCCC1 | 0 | 1 | -3 | 44* | -2 | 0
CC(C)(C)n1nnnc1C(c1ccc(Cl)cc1)N(Cc1cccnc1)Cc1ccco1 (stereo not drawn) | 0 | 3 | -8 | -2 | 24 | -1
COc1ccc(-n2nc(C#N)c(Cl)cc2=O)cc1 | nt | nt | nt | -2 | nt | 33*
Fc1ccc(CSc2nnc(-c3cnccn3)n2Cc2ccco2)cc1 | 0 | 4 | 3 | -8 | ? | 5
C[C@H]1CN([C@@H](C)CO)C(=O)CCCn2nncc2CO[C@@H]1CN(C)Cc1ccccc1C(F)(F)F | nt | nt | nt | 9 | nt | -4
CCCC[n+]1ccn(-c2nc3ccccc3nc2[N-]S(=O)(=O)c2ccc(Cl)cc2)c1 | 0 | -4 | 3 | -47 | 13 | 2
N#C/C(=C\c1cccn1S(=O)(=O)c1cccc(C#N)c1)S(=O)(=O)c1ccc(F)cc1 | nt | nt | nt | -5 | nt | -1
CCCCN(C(=O)c1ccccc1Br)C(c1ccc(OC)cc1)c1nc2ccccc2[nH]1 (stereo not drawn) | nt | nt | nt | -6 | nt | nt
CC(=O)Nc1cccc(-c2ccnc3c2CC(C)(C(=O)NCc2ccc(N(C)C)cc2)O3)c1 (stereo not drawn) | nt | nt | nt | 7 | nt | -4
COc1ccc(NC(=O)NC(C)c2ccccc2)cc1 (stereo not drawn) | nt | nt | nt | 4 | 100* | 2
CN1CCN(Cc2cc(Cl)c3cccnc3c2OC(=O)c2cccs2)CC1 | 1 | 1 | -2 | -14 | 2 | 0
SMILES | HIF act | procasp3 activ | procasp7 counter | Neddylation inh | Calb FLC | GAA850 FXN act
Clc1ccc(-c2c(C3=NCCCN3)nnn2-c2ccc(Cl)cc2)cc1 | -8 | nt | nt | -2 | -26 | 0
O=C(C[n+]1cc(-c2ccc(Cl)cc2)n2c1CCCCC2)c1ccccc1 | 0 | 10 | -1 | 8 | 37 | 1
Nc1[nH]c(C(=O)c2ccccc2)c(-c2ccccc2C(F)(F)F)c1C(=O)NCc1cccc2ccccc12 | nt | nt | nt | 11 | nt | nt
COc1cc(/C=N\NC(=O)c2ccc(Cn3nc([N+](=O)[O-])c(Cl)c3C)o2)ccc1O | 0 | 1 | -6 | -34 | -8 | 1
CC1(C(=O)NCc2ccccc2)Cc2c(-c3ccc4c(c3)OCO4)ccnc2O1 (stereo not drawn) | nt | nt | nt | nt | nt | -3
C=C(C)Cn1c2ccc(NC(=O)NCc3ccccc3)cc2c(=O)n1C | nt | nt | nt | nt | nt | 1
CCOC(=O)c1[nH]c2ccc(F)cc2c1NC(=O)c1ccccc1C(=O)O | -22 | nt | nt | 29 | 85* | 3
COc1ccc(-c2ccc3nnc(SCC(=O)N4CCCC4)n3n2)cc1 | -12 | 6 | 9 | 56* | 3 | 1
Cc1ccc(N2C(=O)[C@@H]3C(c4cccnc4)=NO[C@@H]3C2=O)cc1 | -1 | -8 | -2 | -6 | 28 | 3
CC1(c2nc3ccccc3[nH]2)CCC(=O)N1Cc1ccc(F)cc1 (stereo not drawn) | nt | nt | nt | -7 | nt | nt
O=Nc1c(O)n(Cc2cccc(C(F)(F)F)c2)c2ccccc12 | -1 | 3 | 6 | 1 | 117* | -1
CSC(=S)NCc1cccnc1 | 0 | -6 | -15 | 14 | 88* | 0
Cc1cc(SCC(=O)N/N=C/c2ccc(O)cc2O)c(C)cc1Br | 39* | -2 | -16 | 1 | 101* | -3
Cc1ccc(S(=O)(=O)Nc2ccc(Nc3nccn4c(-c5cccc(OC(F)(F)F)c5)cnc34)cc2)cc1 | nt | nt | nt | nt | nt | 1
Cc1ccc2c(c1)C(=O)N1c3cc(C)c(C)cc3NC(=O)C1C(=O)N2 (stereo not drawn) | nt | nt | nt | -31 | nt | nt
Nc1c(C(=O)Nc2ccc(Cl)cc2)oc2ccccc12 | 4 | 8 | -6 | 44* | -4 | 5
CC#CC[N+](C)(C)CCCCCCCCCCCC | 0 | 11 | 2 | 10 | 101* | -5
Oc1cccc(/C=N/c2c(-c3ccco3)nc3ccccn23)c1 | 18* | 0 | 1 | nt | 7 | 1
OC(CNCCc1ccc(C(F)(F)F)cc1)COc1cccc2ccccc12 (stereo not drawn) | 0 | -5 | 2 | 2 | -7 | 0
CCCCCCCN1C(Nc2ccccc2)=NC[C@@H]1Cc1ccccc1 | 0 | -4 | 1 | 1 | 84* | -3
Cc1nn(-c2ccccc2)c2[nH]c(=O)cc(C(F)F)c12 | nt | 11 | -13 | 23 | nt | 3
CNC[C@@H](Cc1ccccc1)NC[C@@H](CC1CCCCC1)NCCCc1ccccc1 | -1 | 4 | 0 | -23 | 79* | -2
O=C1NC2(C=Cc3c(ccc4ccccc34)O2)Oc2ccccc21 (stereo not drawn) | 2 | -5 | 11 | nt | 9 | 8.6*
COc1ccc(OC)c(/C=N\NC(=O)CSc2nnc(CCCc3ccc(OC)c(C)c3)o2)c1 | 0 | 6 | -5 | 37* | -3 | 0

Compound activity (PubChem BioAssay)
